The nature of data set [1]: Therapeutic index, ratio of IC50 for human MT4 cells to EC50 for HIV1 NL4-3. The format is cell-based. The conditions noted are these: read-out: TI. Put shortly:
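TI was calculated as IC50 (growth inhibition of mock-infected MT-4 cells) divided by EC50 (inhibition of HIV-1 NL4-3 replication in MT-4 cells). Both inputs are averages of at least two separate experiments.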

The subject of data set [2] is Human immunodeficiency virus 1. Nature of the data set: Antiviral activity against HIV1 NL4-3 infected in human MT4 cells assessed as inhibition of viral replication after 4 days by p24 antigen based ELISA assay. The format is functional, organism-based. As to conditions: Human immunodeficiency virus 1, NL4-3, MT4, 96 h. In general terms: In an ELISA, binding on a coated surface is turned into a signal by an enzyme label.

The next data set relates to MT4. Nature of the data set: Cytotoxicity against human MT4 cells after 4 days. Type of data set: cell-based. As to conditions: MT4, 96 h. Put shortly:
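Mock-infected MT-4 cells were used. IC50 is the concentration giving 50% inhibition of cell growth. Values are averages of at least two separate experiments.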

Data on 18 compounds can be found in ChEMBL document CHEMBL1221275 (Bioorg Med Chem, 2010).

A value given as a limit tells only on which side of the number the result lay.

As to `C=C(C)[C@@H]1CC[C@]2(COC(=O)CCC(=O)OC[C@H]3O[C@@H](n4cc(C)c(=O)[nH]c4=O)C[C@@H]3N=[N+]=[N-])CC[C@]3(C)[C@H](CC[C@@H]4[C@@]5(C)CC[C@H](OC(=O)CC(C)(C)C(=O)O)C(C)(C)[C@@H]5CC[C@]43C)[C@@H]12`, the selectivity ratio in data set [1] stood at 158. Besides, the concentration giving a half-maximal response (EC50) (in general, the concentration giving half of the maximal effect) in data set [2] is 0.045 µM. Moreover, in the data set with MT4, the IC50 (commonly the concentration at which inhibition is half-maximal) was 7.1 µM.

For the compound `C=C(C)[C@@H]1CC[C@]2(COC(=O)CCCC(=O)OC[C@H]3O[C@@H](n4cc(C)c(=O)[nH]c4=O)C[C@@H]3N=[N+]=[N-])CC[C@]3(C)[C@H](CC[C@@H]4[C@@]5(C)CC[C@H](OC(=O)CC(C)(C)C(=O)O)C(C)(C)[C@@H]5CC[C@]43C)[C@@H]12`, in data set [1], the selectivity ratio was found to be 145. The EC50 in data set [2] is 0.06 µM. In the data set with MT4, this compound displayed a half-maximal inhibitory concentration (IC50) of 8.7 µM.

Regarding `C=C(C)[C@@H]1CC[C@]2(COC(=O)CC(C)(C)C(=O)OC[C@H]3O[C@@H](n4cc(C)c(=O)[nH]c4=O)C[C@@H]3N=[N+]=[N-])CC[C@]3(C)[C@H](CC[C@@H]4[C@@]5(C)CC[C@H](OC(=O)CC(C)(C)C(=O)O)C(C)(C)[C@@H]5CC[C@]43C)[C@@H]12`, in data set [1], the selectivity ratio is 71. In data set [2], the concentration giving a half-maximal response (EC50) turned out to be 0.098 µM. In the data set with MT4, this compound had an IC50 of 7 µM.

On to `C=C(C)[C@@H]1CC[C@]2(COC(=O)C(C)(C)CC(=O)OC[C@H]3O[C@@H](n4cc(C)c(=O)[nH]c4=O)C[C@@H]3N=[N+]=[N-])CC[C@]3(C)[C@H](CC[C@@H]4[C@@]5(C)CC[C@H](OC(=O)CC(C)(C)C(=O)O)C(C)(C)[C@@H]5CC[C@]43C)[C@@H]12`, for which, in data set [1], the selectivity ratio was 135. The EC50 in data set [2] was 0.04 µM. The IC50 in the data set with MT4 was 5.4 µM.

On to `C=C(C)[C@@H]1CC[C@]2(COC(=O)CC(C)(C)CC(=O)OC[C@H]3O[C@@H](n4cc(C)c(=O)[nH]c4=O)C[C@@H]3N=[N+]=[N-])CC[C@]3(C)[C@H](CC[C@@H]4[C@@]5(C)CC[C@H](OC(=O)CC(C)(C)C(=O)O)C(C)(C)[C@@H]5CC[C@]43C)[C@@H]12`, for which the selectivity ratio in data set [1] turned out to be 129. Also, the EC50 in data set [2] came out at 0.063 µM. The concentration for half-maximal inhibition (IC50) in the data set with MT4 was 8.1 µM.

As for `C=C(C)[C@@H]1CC[C@]2(COC(=O)CC(C)(C)CC(=O)OC[C@H]3O[C@@H](n4cc(C)c(=O)[nH]c4=O)C[C@@H]3N=[N+]=[N-])CC[C@]3(C)[C@H](CC[C@@H]4[C@@]5(C)CC[C@H](OC(=O)CC(C)(C)CC(=O)O)C(C)(C)[C@@H]5CC[C@]43C)[C@@H]12`, the selectivity ratio in data set [1] is 43. For the same compound, in data set [2], the half-maximal effective concentration (EC50) amounted to 0.18 µM. In the data set on MT4, the half-maximal inhibitory concentration (IC50) worked out at 7.7 µM.

Regarding `Cc1cn([C@H]2C[C@H](N=[N+]=[N-])[C@@H](COC(=O)C(C)(C)CC(=O)OC[C@]34CC[C@@H](C(C)C)[C@@H]3[C@H]3CC[C@@H]5[C@@]6(C)CC[C@H](OC(=O)CC(C)(C)C(=O)O)C(C)(C)[C@@H]6CC[C@@]5(C)[C@]3(C)CC4)O2)c(=O)[nH]c1=O`, in data set [1], the selectivity ratio was determined as 103. The EC50 in data set [2] came to 0.087 µM. The compound also came in with an IC50 in the data set on MT4 of 9 µM.

As to `Cc1cn([C@H]2C[C@H](N=[N+]=[N-])[C@@H](COC(=O)CC(C)(C)C(=O)OC[C@]34CC[C@@H](C(C)C)[C@@H]3[C@H]3CC[C@@H]5[C@@]6(C)CC[C@H](OC(=O)CC(C)(C)C(=O)O)C(C)(C)[C@@H]6CC[C@@]5(C)[C@]3(C)CC4)O2)c(=O)[nH]c1=O`, the selectivity ratio in data set [1] worked out at 138. Also, the EC50 in data set [2] came out at 0.056 µM. The compound further displayed a half-inhibitory concentration (IC50) in the data set on MT4 of 7.7 µM.

For `Cc1cn([C@H]2C[C@H](N=[N+]=[N-])[C@@H](COC(=O)CC(C)(C)CC(=O)OC[C@]34CC[C@@H](C(C)C)[C@@H]3[C@H]3CC[C@@H]5[C@@]6(C)CC[C@H](OC(=O)CC(C)(C)C(=O)O)C(C)(C)[C@@H]6CC[C@@]5(C)[C@]3(C)CC4)O2)c(=O)[nH]c1=O`, in data set [1], the selectivity ratio is 31. Further, the half-maximal effective concentration (EC50) in data set [2] stood at 0.29 µM. This compound also gave a half-maximal inhibitory concentration (IC50) with MT4 of 9 µM.

Consider `Cc1cn([C@H]2C[C@H](N=[N+]=[N-])[C@@H](COC(=O)CC(C)(C)C(=O)OC[C@]34CC[C@@H](C(C)C)[C@@H]3[C@H]3CC[C@@H]5[C@@]6(C)CC[C@H](OC(=O)CCCC(=O)O)C(C)(C)[C@@H]6CC[C@@]5(C)[C@]3(C)CC4)O2)c(=O)[nH]c1=O`, for which the selectivity ratio in data set [1] came to 110. Besides, the EC50 in data set [2] is 0.073 µM. Moreover, the IC50 in the data set with MT4 amounted to 8 µM.

For `Cc1cn([C@H]2C[C@H](N=[N+]=[N-])[C@@H](COC(=O)C(C)(C)CC(=O)OC[C@]34CC[C@@H](C(C)C)[C@@H]3[C@H]3CC[C@@H]5[C@@]6(C)CC[C@H](OC(=O)CCCC(=O)O)C(C)(C)[C@@H]6CC[C@@]5(C)[C@]3(C)CC4)O2)c(=O)[nH]c1=O`, the selectivity ratio in data set [1] was determined as 28. In addition, the 50% effective concentration (EC50) in data set [2] is 0.26 µM. Besides, in the data set on MT4, 7.2 µM corresponded to half-maximal inhibition (IC50).

On to `Cc1cn([C@H]2C[C@H](N=[N+]=[N-])C(COC(=O)CCCC(=O)OC[C@]34CC[C@@H](C(C)C)[C@@H]3[C@H]3CC[C@@H]5[C@@]6(C)CC[C@H](OC(=O)CCCC(=O)O)C(C)(C)[C@@H]6CC[C@@]5(C)[C@]3(C)CC4)O2)c(=O)[nH]c1=O` (some centres not stated), for which the selectivity ratio in data set [1] was determined as 97. In data set [2], the EC50 was 0.093 µM. In the data set on MT4, this compound registered a half-inhibitory concentration (IC50) of 9 µM.

Turning to `Cc1cn([C@H]2C[C@H](N=[N+]=[N-])C(COC(=O)CC(C)(C)CC(=O)OC[C@]34CC[C@@H](C(C)C)[C@@H]3[C@H]3CC[C@@H]5[C@@]6(C)CC[C@H](OC(=O)CCCC(=O)O)C(C)(C)[C@@H]6CC[C@@]5(C)[C@]3(C)CC4)O2)c(=O)[nH]c1=O` (some centres not stated), the selectivity ratio in data set [1] was determined as 7. Besides, in data set [2], the half-maximal effective concentration (EC50) was 1.21 µM. Besides, half-maximal inhibition in the data set on MT4 (IC50) was put at 8.5 µM.

With `Cc1cn([C@H]2C[C@H](N=[N+]=[N-])C(COC(=O)CC(C)(C)CC(=O)OC[C@]34CC[C@@H](C(C)C)[C@@H]3[C@H]3CC[C@@H]5[C@@]6(C)CC[C@H](OC(=O)CC(C)(C)CC(=O)O)C(C)(C)[C@@H]6CC[C@@]5(C)[C@]3(C)CC4)O2)c(=O)[nH]c1=O` (some centres not stated), the selectivity ratio in data set [1] turned out to be 27. Besides, the EC50 in data set [2] stood at 0.36 µM. Further, the IC50 in the data set with MT4 turned out to be 9.8 µM.

`C=C(C)[C@@H]1CC[C@]2(COC(=O)CCC(=O)O)CC[C@]3(C)[C@H](CC[C@@H]4[C@@]5(C)CC[C@H](OC(=O)CC(C)(C)C(=O)O)C(C)(C)[C@@H]5CC[C@]43C)[C@@H]12`: in data set [1], the selectivity ratio was determined as 63. For the same compound, the EC50 in data set [2] came to 0.18 µM. Besides, the IC50 in the data set with MT4 was 11.3 µM.

As for `C=C(C)[C@@H]1CC[C@]2(COC(=O)CCCC(=O)O)CC[C@]3(C)[C@H](CC[C@@H]4[C@@]5(C)CC[C@H](OC(=O)CC(C)(C)C(=O)O)C(C)(C)[C@@H]5CC[C@]43C)[C@@H]12`, the selectivity ratio in data set [1] was greater than 47. Also, in data set [2], the EC50 was 0.31 µM. The compound also came in with a 50% inhibitory concentration (IC50) in the data set on MT4 greater than 46.6 µM.

As to `C=C(C)[C@@H]1CC[C@]2(C(=O)O)CC[C@]3(C)[C@H](CC[C@@H]4[C@@]5(C)CC[C@H](OC(=O)CC(C)(C)C(=O)O)C(C)(C)[C@@H]5CC[C@]43C)[C@@H]12` [BEVIRIMAT], the selectivity ratio in data set [1] is greater than 52. Moreover, in data set [2], the 50% effective concentration (EC50) came out at 0.096 µM. This compound had an IC50 in the data set with MT4 greater than 5 µM.

Turning to `Cc1cn([C@H]2C[C@H](N=[N+]=[N-])[C@@H](CO)O2)c(=O)[nH]c1=O` [ZIDOVUDINE], the IC50 in the data set on MT4 was greater than 37.4 µM.
